The results in this text go back to ChEMBL document CHEMBL4342514, “Azole Based Acetohydrazide Derivatives of Cinnamaldehyde Target and Kill Candida albicans by Causing Cellular Apoptosis” (ACS Med Chem Lett, 2020).

In brackets after ≈: the same amount, converted by molar mass. Bounds are passed on as bounds.

Data set [1] has as its system Candida albicans. In words: Antifungal activity against fluconazole-susceptible Candida albicans assessed as growth inhibition measured after 24 hrs by CLSI protocol based broth microdilution method. It counts as functional. The method, boiled down:
(§1)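 C. albicans clinical isolates were tested: 8 fluconazole-susceptible and 3 fluconazole-resistant. Isolates were called resistant at a fluconazole MIC ≥8 μg/mL, per CLSI 2012 interpretive guidelines. Compounds were diluted to test concentrations in 1% DMSO, which served as the negative control. Fluconazole was the positive control. Values are means per group.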
Background: Broth dilution looks for growth in wells or tubes with falling amounts of substance.

Data set [2] concerns Candida albicans. In words: Fungicidal activity against fluconazole-susceptible Candida albicans assessed as growth inhibition by sub-culturing on Agar plate and incubated for 24 to 48 hrs. The class given is functional. In a few lines:
as §1

Data set [3] deals with Candida albicans. In words: Antifungal activity against fluconazole-resistant Candida albicans assessed as growth inhibition measured after 24 hrs by CLSI protocol based broth microdilution method. It counts as functional. In a few lines: as §1
The test system of data set [4] is Candida albicans. The experiment in a line: Fungicidal activity against fluconazole-resistant Candida albicans assessed as growth inhibition by sub-culturing on Agar plate and incubated for 24 to 48 hrs. It counts as functional. In a few lines: as §1
The subject of data set [5] is Candida albicans. The experiment in a line: Antifungal activity against Candida albicans SC5314 assessed as effect on fungal cell viability by measuring live cells at MIC measured after 3 hrs by Muse cell analyzer (reference value: 98.6 %). The class given is functional.
Data set [6] concerns Candida albicans. The experiment in a line: Antifungal activity against Candida albicans SC5314 assessed as effect on fungal cell viability by measuring dead cells at MIC measured after 3 hrs by Muse cell analyzer (reference value: 1.4 %). It counts as functional. In a few lines: (§2)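 Candida albicans SC5314 cells at a density of 1 × 107 were exposed to each compound at its MIC. Live and dead cells were counted with the Muse Count & Viability kit. Untreated cells were the negative control and heat-killed cells the positive control. A cell size index was run in the same assay to separate cells from debris and non-nucleated cells.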

The test system of data set [7] is Candida albicans. The experiment in a line: Induction of apoptosis in Candida albicans SC5314 protoplasts assessed as necrotic cells at 1/2 MIC measured after 3 hrs by Annexin V-FITC/propidium iodide staining based flow cytometry (reference value: 0.15 +/- 0.03 %). It counts as functional.
Data set [8] has as its system Candida albicans. In words: Induction of apoptosis in Candida albicans SC5314 protoplasts assessed as late apoptotic cells at 1/2 MIC measured after 3 hrs by Annexin V-FITC/propidium iodide staining based flow cytometry (reference value: 0.06 +/- 0.01 %). The class given is functional. (In general: In flow cytometry, cells or beads pass a laser one at a time.)
Data set [9] deals with Candida albicans. The experiment in a line: Induction of apoptosis in Candida albicans SC5314 protoplasts assessed as early apoptotic cells at 1/2 MIC measured after 3 hrs by Annexin V-FITC/propidium iodide staining based flow cytometry (reference value: 3.47 +/- 0.26 %). It counts as functional.
Data set [10] concerns Candida albicans. In words: Induction of apoptosis in Candida albicans SC5314 protoplasts assessed as viable cells at 1/2 MIC measured after 3 hrs by Annexin V-FITC/propidium iodide staining based flow cytometry (reference value: 96.3 %). The class given is functional.
Data set [11] concerns Candida albicans. In words: Induction of DNA damage in Candida albicans SC5314 assessed as apoptotic cells at 1/2 MIC measured after 3 hrs by TUNEL based confocal microscopy relative to control. The class given is functional. The method, boiled down: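 SC5314 cells exposed to 1/2 MIC of compound, then TUNEL-labelled with fluorescent dUTP (Ex/Em 488/515 nm) and counterstained with Hoechst 33342 (Ex/Em 350/460 nm). Imaged by confocal laser scanning microscopy and scored as % TUNEL-positive nuclei against untreated control.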

Data set [12] in a line: Hemolytic activity against horse erythrocytes at 4 to 125 ug/ml measured after 3 hrs by spectrophometric analysis. Conditions: read-out: Activity. It counts as ADME, cell-based, Equus caballus, Erythrocyte. The method, boiled down:
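Horse red blood cells exposed to compound. Hemolysis read as absorbance at 450 nm and expressed as % lysis relative to 1% Triton X-100, taken as 100% hemolysis.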

For data set [13], the system named is Candida albicans. The experiment in a line: Antifungal activity against Candida albicans SC5314 assessed as effect on fungal cell death at MIC measured after 3 hrs by Muse cell analyzer relative to control. The class given is functional. The method, boiled down: as §2
The subject of data set [14] is Candida albicans. The experiment in a line: Induction of DNA damage in Candida albicans SC5314 assessed as increase in TUNEL positive nuclei at 0.125 ug/ml measured after 3 hrs by TUNEL based confocal microscopy relative to control. The class given is functional. In a few lines: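 SC5314 cells treated with 0.125 μg/mL amphotericin B, then TUNEL-labelled with fluorescent dUTP and counterstained with Hoechst 33342. Confocal microscopy scored TUNEL-positive (green) nuclei relative to untreated cells.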

A word on the MIC: it is the least concentration at which growth counts as inhibited. What is called MFC is the lowest tested concentration that kills the fungus rather than only halting it. As for `C(=C\c1nn[nH]n1)/c1ccccc1`, in the data set with Candida albicans [1], the minimum inhibitory concentration (MIC) is above 125 µg/mL. The MFC in the data set on Candida albicans [2] is above 125 µg/mL.
For the compound `CCOC(=O)Cn1nnc(/C=C/c2ccccc2)n1`, the MIC with Candida albicans [1] is above 125 µg/mL. In addition, the MFC in the data set on Candida albicans [2] was above 125 µg/mL.
In the case of `COc1ccc(/C=N/NC(=O)Cn2nnc(/C=C/c3ccccc3)n2)cc1OC`, the MIC in the data set on Candida albicans [1] worked out at 2 µg/mL (≈ 5.1 µM); with Candida albicans [3] it was 4 µg/mL (≈ 10.2 µM). Besides, the MFC with Candida albicans [2] and with Candida albicans [4] was 8 µg/mL (≈ 20.4 µM) each time. In addition, the Activity in the data set on Candida albicans [5] worked out at 44.8%; in the data set on Candida albicans [6], 55.2%; in the data set with Candida albicans [7], 4.55%; in the data set on Candida albicans [8] it was 24.93%; in the data set on Candida albicans [9], 9.69%; in the data set with Candida albicans [10], 61.4%. The Activity in the data set on Candida albicans [11] is reported as 25 - 55%. The hemolysis at 3 h in data set [12] fell in the range of 10 to 40%.
As to `CCOc1ccc(/C=N/NC(=O)Cn2nnc(/C=C/c3ccccc3)n2)cc1`, the MIC was determined as 4 µg/mL (≈ 10.6 µM) in the data set on Candida albicans [1] and 8 µg/mL (≈ 21.3 µM) with Candida albicans [3]. In addition, the MFC in the data set on Candida albicans [2] and with Candida albicans [4] was 8 µg/mL (≈ 21.3 µM) throughout. The Activity in the data set with Candida albicans [5] is on record as 46.4%; in the data set on Candida albicans [6], 53.6%; with Candida albicans [7], 2.44%; in the data set on Candida albicans [8], 27.92%; with Candida albicans [9], 10.49%; in the data set on Candida albicans [10], 59.9%. The Activity in the data set on Candida albicans [11] was 25 - 55%. Further, in data set [12], the hemolysis at 3 h was in the range of 10 to 40%.
Consider `O=C(Cn1nnc(/C=C/c2ccccc2)n1)N/N=C/c1cccc([N+](=O)[O-])c1`, for which the minimal inhibitory concentration (MIC) in the data set on Candida albicans [1] came out at 0.25 µg/mL (≈ 0.662 µM); in the data set with Candida albicans [3], 0.5 µg/mL (≈ 1.32 µM). The minimal fungicidal concentration (MFC) in the data set with Candida albicans [2] and with Candida albicans [4] was 1 µg/mL (≈ 2.65 µM) throughout. In addition, the Activity in the data set on Candida albicans [5] was found to be 29.6%; in the data set on Candida albicans [6] it was 70.4%; in the data set on Candida albicans [7], 11.7%; in the data set on Candida albicans [8], 44.65%; in the data set with Candida albicans [9], 8.23%; in the data set with Candida albicans [10] it was 35.3%. For the same compound, the Activity in the data set with Candida albicans [11] is reported as 25 - 55%. Besides, the hemolysis at 3 h in data set [12] lay in the range of 10 to 40%.
Regarding `O=C(Cn1nnc(/C=C/c2ccccc2)n1)N/N=C/c1ccccc1`, the MIC in the data set on Candida albicans [1] and in the data set with Candida albicans [3] was 125 µg/mL (≈ 376 µM) throughout. Moreover, in the data set on Candida albicans [2], the MFC is above 125 µg/mL.
Turning to `O=C(Cn1nnc(/C=C/c2ccccc2)n1)N/N=C/c1ccc([N+](=O)[O-])cc1`, the MIC was 0.125 µg/mL (≈ 0.331 µM) with Candida albicans [1] and 0.5 µg/mL (≈ 1.32 µM) with Candida albicans [3]. Further, the minimum fungicidal concentration (MFC) in the data set on Candida albicans [2] and in the data set with Candida albicans [4] was 1 µg/mL (≈ 2.65 µM) in each case. Also, the Activity in the data set on Candida albicans [5] is 22.8%; in the data set on Candida albicans [6] it was 77.2%; with Candida albicans [13], above 75%; in the data set on Candida albicans [7], 9.8%; in the data set with Candida albicans [8], 48.3%; in the data set on Candida albicans [9] it was 8.21%. Further, the Activity with Candida albicans [10] is reported as 33.8%; with Candida albicans [11], 25 - 55%. In addition, the hemolysis at 3 h in data set [12] is 10 to 40%.
On to `Cc1ccc(/C=N/NC(=O)Cn2nnc(/C=C/c3ccccc3)n2)cc1`, for which the minimal inhibitory concentration (MIC) in the data set with Candida albicans [1] and in the data set with Candida albicans [3] was 16 µg/mL (≈ 46.2 µM) throughout. Moreover, the MFC in the data set with Candida albicans [2] and in the data set with Candida albicans [4] was 16 µg/mL (≈ 46.2 µM) each time. The Activity stood at 55.8% in the data set on Candida albicans [5]; 44.2% in the data set with Candida albicans [6]; 3.7% with Candida albicans [7]; 15.6% with Candida albicans [8]; 10.18% in the data set on Candida albicans [9]; 71.3% with Candida albicans [10]. Further, in the data set with Candida albicans [11], the Activity is 25 - 55%. Besides, the hemolysis at 3 h in data set [12] was 10 to 40%.
Regarding `O=C(Cn1nnc(/C=C/c2ccccc2)n1)N/N=C/c1ccccc1Cl`, the values for the MIC with Candida albicans [1] and with Candida albicans [3] were 64 µg/mL (≈ 174 µM) and 125 µg/mL (≈ 341 µM), respectively. Also, in the data set on Candida albicans [2], the MFC is above 125 µg/mL.
On to `NNC(=O)Cn1nnc(/C=C/c2ccccc2)n1`, for which the MIC with Candida albicans [1] is above 125 µg/mL. In addition, the MFC in the data set on Candida albicans [2] is above 125 µg/mL.
Regarding `O=C(Cn1nnc(/C=C/c2ccccc2)n1)N/N=C/c1ccccc1[N+](=O)[O-]`, the MIC with Candida albicans [1] and in the data set on Candida albicans [3] was 0.5 µg/mL (≈ 1.32 µM) each time. For the same compound, the MFC in the data set on Candida albicans [2] and in the data set on Candida albicans [4] was 4 µg/mL (≈ 10.6 µM) throughout. Also, the Activity in the data set with Candida albicans [5] is 40.4%; with Candida albicans [6], 59.6%; with Candida albicans [7] it was 1.98%; in the data set on Candida albicans [8], 36.34%; with Candida albicans [9] it was 13.37%; in the data set with Candida albicans [10], 48.3%. Moreover, in the data set with Candida albicans [11], the Activity is 25 - 55%. The hemolysis at 3 h in data set [12] was in the range of 10 to 40%.
Consider `COc1ccc(/C=N/NC(=O)Cn2nnc(/C=C/c3ccccc3)n2)cc1`, for which the MIC with Candida albicans [1] and in the data set on Candida albicans [3] was 8 µg/mL (≈ 22.1 µM) throughout. Also, the results for the MFC in the data set on Candida albicans [2] and in the data set with Candida albicans [4] were 8 µg/mL (≈ 22.1 µM) and 16 µg/mL (≈ 44.2 µM), respectively. The Activity is recorded as 52.3% in the data set on Candida albicans [5]; 47.7% with Candida albicans [6]; 1.78% in the data set on Candida albicans [7]; 23.6% in the data set on Candida albicans [8]; 13.9% in the data set on Candida albicans [9]; 60.9% in the data set on Candida albicans [10]. Besides, the Activity with Candida albicans [11] is 25 - 55%. Besides, the hemolysis at 3 h in data set [12] lay within 10 to 40%.
With `O=C(Cn1nnc(/C=C/c2ccccc2)n1)N/N=C/c1ccc(Cl)cc1`, the MIC in the data set with Candida albicans [1] and with Candida albicans [3] was 64 µg/mL (≈ 174 µM) in each case. Further, the MFC in the data set on Candida albicans [2] is above 125 µg/mL.
With `O/N=C/C=C/c1ccccc1`, the MIC in the data set with Candida albicans [1] was above 125 µg/mL. For the same compound, in the data set on Candida albicans [2], the MFC was above 125 µg/mL.
For the compound `C[C@@H]1[C@H](O)[C@@H](C)/C=C/C=C/C=C/C=C/C=C/C=C/C=C/[C@H](O[C@@H]2O[C@H](C)[C@@H](O)[C@H](N)[C@@H]2O)C[C@@H]2O[C@](O)(C[C@@H](O)C[C@@H](O)[C@H](O)CC[C@@H](O)C[C@@H](O)CC(=O)O[C@H]1C)C[C@H](O)[C@H]2C(=O)O` [AMPHOTERICIN B], the Activity in the data set on Candida albicans [14] is given as above 90%.
`N#C/C=C/c1ccccc1` [CINNAMONITRILE]: the MIC in the data set with Candida albicans [1] and in the data set with Candida albicans [3] was above 125 µg/mL throughout. Besides, the MFC in the data set with Candida albicans [2] and in the data set on Candida albicans [4] was above 125 µg/mL each time.
Turning to `OC(Cn1cncn1)(Cn1cncn1)c1ccc(F)cc1F` [FLUCONAZOLE], the MIC with Candida albicans [1] was determined as 0.25 µg/mL (≈ 0.816 µM); in the data set with Candida albicans [3] it was 16 µg/mL (≈ 52.2 µM).
